Data reported in ChEMBL document CHEMBL4266000, “Discovery of Novel 4-Arylisochromenes as Anticancer Agents Inhibiting Tubulin Polymerization” (ACS Med Chem Lett, 2018).
Values belong to the compound of their own block, whether it stands above or below them. The source made the active and inactive calls. The rule behind the calls is not given here.

Tests used:
KB = assay: Antiproliferative activity against human KB cells after 72 hrs by MTT assay; format: functional, cell-based
Summary of the method: (§1)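 MTT viability read-out after 72 h continuous exposure to test compounds. Performed in triplicate and reported as IC50, means ± SD, n = 3.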

HCT-8 = assay: Antiproliferative activity against human HCT8 cells after 72 hrs by MTT assay; format: functional, cell-based; settings: HCT-8, 72 h; summary of the method: as §1
H22 [1] = assay: Antiproliferative activity against […] cells after 72 hrs by MTT assay; format: functional, cell-based; settings: Mus musculus, H22, 72 h; summary of the method: as §1
L02 = assay: Cytotoxicity against human LO2 cells after 72 hrs by MTT assay; format: cell-based; settings: L02, 72 h; summary of the method: as §1
[2] = Inhibition of porcine brain tubulin polymerization after 30 mins by spectrophotometric method; parameters: species or system Sus scrofa
HepG2 = assay: Antiproliferative activity against human HepG2 cells after 72 hrs by MTT assay; format: functional, cell-based; settings: HepG2, 72 h; summary of the method: as §1
K562 [3] = assay: Antiproliferative activity against human K562 cells after 72 hrs by MTT assay; format: functional, cell-based; settings: K562, 72 h; summary of the method: as §1
MDA-MB-231 = assay: Antiproliferative activity against human MDA-MB-231 cells after 72 hrs by MTT assay; format: functional, cell-based; settings: MDA-MB-231, 72 h; summary of the method: as §1
Sus scrofa [4] = organism: Sus scrofa; assay: Inhibition of [3H]colchicine binding to biotinylated porcine tubulin at 5 uM after 2 hrs by scintillation proximity assay
Sus scrofa [5] = organism: Sus scrofa; assay: Inhibition of [3H]colchicine binding to biotinylated porcine tubulin at 1 uM after 2 hrs by scintillation proximity assay
K562 [6] = assay: Cell cycle arrest in human K562 cells assessed as accumulation at G2/M phase at 10 nM after 48 hrs by propidium iodide staining based flow cytometry; format: functional
Summary of the method: (§2)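 K562 cells treated at 5, 10 or 20 nM for 48 h. Stained with propidium iodide and DNA content analysed for the fraction in G2/M.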

K562 [7] = assay: Induction of apoptosis in human K562 cells assessed as early apoptotic cells at 20 nM after 48 hrs by Annexin V-APC/7-AAD staining based flow cytometry (reference value: 5.7%); format: functional
K562 [8] = assay: Induction of apoptosis in human K562 cells assessed as late apoptotic cells at 20 nM after 48 hrs by Annexin V-APC/7-AAD staining based flow cytometry (reference value: 5.7%); format: functional
K562 [9] = assay: Induction of apoptosis in human K562 cells assessed as late apoptotic cells at 10 nM after 48 hrs by Annexin V-APC/7-AAD staining based flow cytometry (reference value: 5.7%); format: functional
K562 [10] = assay: Induction of mitochondrial membrane depolarization in human K562 cells at 20 nM after 48 hrs by JC-1 probe based flow cytometry (reference value: 0.6%); format: functional
Summary of the method: (§3)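 K562 cells treated at 0, 5, 10 or 20 nM for 48 h. Mitochondrial membrane potential measured with JC-1 probe and the percentage of cells with collapsed potential recorded.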

K562 [11] = assay: Induction of apoptosis in human K562 cells assessed as early apoptotic cells at 10 nM after 48 hrs by Annexin V-APC/7-AAD staining based flow cytometry (reference value: 5.7%); format: functional
K562 [12] = assay: Induction of mitochondrial membrane depolarization in human K562 cells at 10 nM after 48 hrs by JC-1 probe based flow cytometry (reference value: 0.6%); format: functional; summary of the method: as §3
K562 [13] = assay: Cell cycle arrest in human K562 cells assessed as accumulation at G2/M phase at 20 nM after 48 hrs by propidium iodide staining based flow cytometry; format: functional; summary of the method: as §2
K562 [14] = assay: Cell cycle arrest in human K562 cells assessed as accumulation at G2/M phase at 5 nM after 48 hrs by propidium iodide staining based flow cytometry; format: functional; summary of the method: as §2
K562 [15] = assay: Induction of apoptosis in human K562 cells after 48 hrs by Annexin V-APC/7-AAD staining based flow cytometry; format: functional, cell-based
K562 [16] = assay: Induction of apoptosis in human K562 cells assessed as late apoptotic cells at 5 nM after 48 hrs by Annexin V-APC/7-AAD staining based flow cytometry (reference value: 5.7%); format: functional
Mus musculus [17] = assay: Toxicity in ICR mouse xenografted with […] cells assessed as decrease in body weight up to 30 mg/kg, iv qd for 21 consecutive days measured every 2 days; format: organism-based; settings: in vivo, 48 h
Summary of the method: (§4)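 H22 cells inoculated subcutaneously into the right flank of mice. Dosing i.v. at 15 or 30 mg/kg per day, or paclitaxel 8 mg/kg every 2 days, for 21 days. Tumor size and body weight recorded every 2 days. Tumor weight compared with vehicle at day 21.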

HUVEC [18] = assay: Antivascular activity against HUVEC assessed as reduction in capillary like tube formation up to 20 nM after 6 hrs by inverted microscopic based matrigel method; format: functional, cell-based; settings: Homo sapiens
Summary of the method: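 HUVECs seeded on matrigel to form capillary-like tubules, then exposed to 0, 5, 10 or 20 nM for 6 h. Disruption of tube networks scored.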

K562 [19] = assay: Induction of mitochondrial membrane depolarization in human K562 cells at 5 nM after 48 hrs by JC-1 probe based flow cytometry (reference value: 0.6%); format: functional; summary of the method: as §3
H22 [20] = assay: Antitumor activity against […] cells xenografted in ICR mouse assessed as reduction in tumor weight at 30 mg/kg, iv qd for 21 consecutive days; format: functional; parameters: scale not given: the % may be the effect or the level left; summary of the method: as §4
HUVEC [21] = assay: Antimigratory activity in HUVEC after 24 hrs by wound healing based phase contrast microscopy; format: functional, cell-based; settings: Homo sapiens
Summary of the method: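 Confluent HUVEC monolayer scraped to make a wound. Cells exposed to test agent and migration into the scraped area followed over 24 h.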

K562 [22] = assay: Induction of apoptosis in human K562 cells assessed as early apoptotic cells at 5 nM after 48 hrs by Annexin V-APC/7-AAD staining based flow cytometry (reference value: 5.7%); format: functional
K562 [23] = assay: Induction of microtubule network disruption in human K562 cells after 24 hrs by DAPI staining based immunofluorescence assay; format: functional, cell-based
Summary of the method: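 K562 cells exposed at 5, 10 or 20 nM for 24 h. Microtubule network visualized by immunofluorescence against untreated cells.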

H22 [24] = assay: Antitumor activity against […] cells xenografted in ICR mouse assessed as reduction in tumor weight at 15 mg/kg, iv qd for 21 consecutive days; format: functional; parameters: scale not given: the % may be the effect or the level left; summary of the method: as §4
Mus musculus [25] = assay: Toxicity in ICR mouse xenografted with […] cells assessed as decrease in body weight at 8 mg/kg, iv per 2 days for 21 consecutive days measured every 2 days; format: organism-based; settings: in vivo, 48 h; summary of the method: as §4
H22 [26] = assay: Antitumor activity against […] cells xenografted in ICR mouse assessed as reduction in tumor weight at 8 mg/kg, iv per 2 days for 21 consecutive days; format: functional; parameters: scale not given: the % may be the effect or the level left; summary of the method: as §4

IC50 (KB): 25100 nM
IC50 (HCT-8): 35200 nM
IC50 [2]: 10600 nM
IC50 (HepG2): 23700 nM
IC50 (K562 [3]): 20500 nM
IC50 (MDA-MB-231): 30200 nM
SMILES: COc1ccc2c(c1O)COC(C)C2=O (centres undefined)
IC50 (H22 [1]): 18200 nM
IC50 (L02): 22200 nM

IC50 (KB): 16 nM
IC50 (HCT-8): 25 nM
IC50 [2]: 4200 nM
IC50 (HepG2): 26 nM
IC50 (K562 [3]): 19 nM
IC50 (MDA-MB-231): 28 nM
SMILES: COc1ccc2c(c1O)COC=C2c1cc(OC)c(OC)c(OC)c1
IC50 (H22 [1]): 10 nM
IC50 (L02): 138 nM

IC50 (KB): 12 nM
IC50 (HCT-8): 12 nM
inhibition (Sus scrofa [4]): 92.6%
IC50 [2]: 2500 nM
inhibition (Sus scrofa [5]): 79.4%
IC50 (K562 [3]): 8 nM
IC50 (MDA-MB-231): 11 nM
SMILES: COc1ccc2c(c1O)COC[C@@H]2c1cc(OC)c(OC)c(OC)c1
IC50 (H22 [1]): 8 nM
IC50 (L02): 58 nM

IC50 (KB): 870 nM
IC50 (HCT-8): 940 nM
IC50 [2]: 4300 nM
IC50 (K562 [3]): 460 nM
IC50 (MDA-MB-231): 900 nM
SMILES: COc1ccc2c(c1O)COC[C@H]2c1cc(OC)c(OC)c(OC)c1
IC50 (H22 [1]): 800 nM
IC50 (L02): 900 nM

IC50 (KB): 25 nM
IC50 (HCT-8): 30 nM
inhibition (Sus scrofa [4]): 89.6%
IC50 [2]: 3100 nM
IC50 (HepG2): 15 nM
inhibition (Sus scrofa [5]): 76.4%
IC50 (K562 [3]): 10 nM
IC50 (MDA-MB-231): 22 nM
SMILES: COc1ccc2c(c1O)COCC2c1cc(OC)c(OC)c(OC)c1 (racemic)
Activity (K562 [6]): 19.5%
Activity (K562 [7]): 54.1%
Activity (K562 [8]): 54.1%
Activity (K562 [9]): 29%
Activity (K562 [10]): 55.1%
Activity (K562 [11]): 29%
Activity (K562 [12]): 26.7%
Activity (K562 [13]): 22.4%
Activity (K562 [14]): 17.5%
Activity (K562 [15]): Dose-dependent effect
Activity (K562 [16]): 13.7%
IC50 (H22 [1]): 11 nM
IC50 (L02): 95 nM
Activity (Mus musculus [17]): Non-Toxic
Activity (HUVEC [18]): Active
Activity (K562 [19]): 12.7%
Activity (H22 [20]): 62.3%
Activity (HUVEC [21]): Dose-dependent effect
Activity (K562 [22]): 13.7%
Activity (K562 [23]): Dose-dependent effect
Activity (H22 [24]): 46.5%

More lines, now with the values behind:

SMILES: COc1cc2c(cc1O)C(c1cc(OC)c(OC)c(OC)c1)=COC2
IC50 (HepG2): > 10000 nM

SMILES: COc1cc2c(cc1O)C(c1cc(OC)c(OC)c(OC)c1)COC2 (centres undefined)
IC50 (HepG2): > 10000 nM

SMILES: COc1ccc(/C=C\c2cc(OC)c(OC)c(OC)c2)cc1O [COMBRETASTATIN A4]
IC50 (KB): 12 nM
IC50 (HCT-8): 15 nM
IC50 (H22 [1]): 8 nM
IC50 (L02): 95 nM
IC50 [2]: 2500 nM
Activity (H22 [20]): 55.3%
IC50 (K562 [3]): 15 nM
IC50 (MDA-MB-231): 15 nM
Activity (H22 [24]): 44.8%

SMILES: CC(=O)O[C@H]1C(=O)[C@@]2(C)[C@H]([C@H](OC(=O)c3ccccc3)[C@]3(O)C[C@H](OC(=O)[C@H](O)[C@@H](NC(=O)c4ccccc4)c4ccccc4)C(C)=C1C3(C)C)[C@]1(OC(C)=O)CO[C@@H]1C[C@@H]2O [PACLITAXEL]
Activity (Mus musculus [25]): Toxic
Activity (H22 [26]): 72.1%
